pEC50, pKi: −log10 of the molar value. Active and inactive are the calls of the source.
Key:
[1] = system: Mus musculus; experiment: Antinociceptive activity in icv dosed ICR mouse assessed as warm-water tail-withdrawal latency administered bid for 3 days; format: functional
[2] = system: Mus musculus; experiment: Antinociceptive activity in ICR mouse assessed as warm-water tail-withdrawal latency at 0.1 to 100 nmol, icv bid for 3 days relative to naive control; format: functional
[3] = system: Mus musculus; experiment: Antinociceptive activity in ICR mouse assessed as warm-water tail-withdrawal latency at 10 nmol, icv by tail flick assay; format: functional
Summary of the method: (§1)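 Male ICR mice dosed i.c.v. in 5 µL (test compounds in 100% DMSO, morphine in water) under light ether anaesthesia. Tail withdrawal from 55 °C water, 10 s cutoff, tested 10–180 min post-injection. %MPE computed against pre-drug baseline. A50 with 95% confidence limits by linear regression at time of peak effect.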

[4] = system: Mus musculus; experiment: Antinociceptive activity in icv dosed ICR mouse assessed as warm-water tail-withdrawal latency by tail flick assay; format: functional; summary of the method: as §1
[5] = system: CHO; experiment: Activity at human MOR/mouse DOR expressed in CHO cells assessed as increase in forskolin-stimulated cAMP accumulation at 1 uM after drug exposure for 20 hrs followed by washout in the presence of naloxone; format: functional, cell-based
Summary of the method: (§2)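 MOR/DOR co-expressing CHO cells (mouse N-cMyc DOR + human MOR) exposed 20 h to drug, then washed three times with serum-free medium and preincubated 20 min at 37 °C with IBMX 500 µM. Then 10 min at 37 °C with forskolin 100 µM/IBMX 500 µM, with or without 10 µM naloxone. Read-out was cAMP by [3H]cAMP–protein kinase binding against a standard curve. Mean of n=3.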

[6] = system: CHO; experiment: Activity at human MOR/mouse DOR expressed in CHO cells assessed as increase in forskolin-stimulated cAMP accumulation at 1 uM after drug exposure for 20 hrs followed by washout; format: functional, cell-based; summary of the method: as §2
[7] = system: CHO; experiment: Activity at human MOR/mouse DOR expressed in CHO cells assessed as increase in forskolin-stimulated cAMP accumulation at 30 nM after drug exposure for 20 hrs followed by washout in the presence of naloxone; format: functional, cell-based; summary of the method: as §2
[8] = target: T1, Kappa-type opioid receptor (Homo sapiens, UniProt P41145); experiment: Agonist activity at human kappa opioid receptor expressed in CHO cells assessed as [35S]GTPgammaS binding at 10 uM by scintillation counting analysis; format: functional, cell-based
T1 sequence (P41145 whole entry): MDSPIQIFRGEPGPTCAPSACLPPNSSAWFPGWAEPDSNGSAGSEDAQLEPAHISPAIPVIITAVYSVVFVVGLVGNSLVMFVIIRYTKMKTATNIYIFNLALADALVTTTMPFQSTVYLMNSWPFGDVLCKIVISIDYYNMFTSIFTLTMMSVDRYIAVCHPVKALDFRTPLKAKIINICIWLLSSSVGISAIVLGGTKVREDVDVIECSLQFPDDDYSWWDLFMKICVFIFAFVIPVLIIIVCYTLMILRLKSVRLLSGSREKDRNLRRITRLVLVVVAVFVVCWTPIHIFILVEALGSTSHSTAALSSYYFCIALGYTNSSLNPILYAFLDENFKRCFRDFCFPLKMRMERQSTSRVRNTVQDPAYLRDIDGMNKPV
Summary of the method: (§3)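 Human KOR or MOR in CHO cell membranes (50 µg protein), 3 h at 25 °C, pH 7.4 Tris buffer with 100 mM NaCl, 10 mM MgCl2, 1 mM EDTA, 1 mM DTT, 0.1% BSA, GDP 40 µM and [35S]GTP-γ-S 50 pM. Stimulation = (S−B)/B×100, with Emax relative to U69,593 (KOR) or DAMGO (MOR). Curves were ten points, ≥3 experiments pooled. Antagonist Ke was taken from the shift in standard agonist EC50.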

[9] = system: Mus musculus; experiment: Antinociceptive activity in icv dosed ICR mouse assessed as warm-water tail-withdrawal latency by tail flick assay in presence of naloxone; format: functional, organism-based
[10] = system: Mus musculus; experiment: Antinociceptive activity in ICR mouse assessed as warm-water tail-withdrawal latency at 1 nmol, icv by tail flick assay; format: functional; summary of the method: as §1
[11] = system: CHO; experiment: Activity at human MOR/mouse DOR expressed in CHO cells assessed as increase in forskolin-stimulated cAMP accumulation at 30 nM after drug exposure for 20 hrs followed by washout; format: functional, cell-based; summary of the method: as §2
[12] = Activity at human MOR/mouse DOR expressed in CHO cells assessed as inhibition of DAMGO-mediated forskolin-stimulated cAMP accumulation at 30 nM after 20 hrs by scintillation counting analysis; format: functional
Summary of the method: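 CHO cells stably co-expressing human MOR and cMyc-tagged mouse DOR were pretreated 20 h with 30 nM drug or medium, then washed. They were preincubated 20 min with 500 µM IBMX, then given 15 min with IBMX, 100 µM forskolin and graded DAMGO at 37 °C. cAMP was measured by [3H]cAMP–protein kinase binding against a standard curve.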

[13] = Activity at human MOR/mouse DOR expressed in CHO cells assessed as inhibition of DAMGO-mediated forskolin-stimulated cAMP accumulation after 20 hrs by scintillation counting analysis relative to morphine; format: functional
Summary of the method: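 CHO cells stably co-expressing human MOR and N-cMyc-tagged mouse DOR, treated 20 h with drug (morphine 1 µM; test compounds 30 nM) or medium. Cells washed, 20 min in serum-free medium with 500 µM IBMX at 37 °C, then 15 min with IBMX plus 100 µM forskolin and graded DAMGO. Acid-extracted cAMP measured by [³H]cAMP protein-kinase binding competition. DAMGO EC₅₀ expressed as fold over control cells; n=3.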

[14] = target: T2, Mu-type opioid receptor (Homo sapiens, UniProt P35372); experiment: Agonist activity at human mu opioid receptor expressed in CHO cells assessed as [35S]GTPgammaS binding by scintillation counting analysis relative to DAMGO; format: functional, cell-based; summary of the method: as §3
T2 sequence (P35372 whole entry): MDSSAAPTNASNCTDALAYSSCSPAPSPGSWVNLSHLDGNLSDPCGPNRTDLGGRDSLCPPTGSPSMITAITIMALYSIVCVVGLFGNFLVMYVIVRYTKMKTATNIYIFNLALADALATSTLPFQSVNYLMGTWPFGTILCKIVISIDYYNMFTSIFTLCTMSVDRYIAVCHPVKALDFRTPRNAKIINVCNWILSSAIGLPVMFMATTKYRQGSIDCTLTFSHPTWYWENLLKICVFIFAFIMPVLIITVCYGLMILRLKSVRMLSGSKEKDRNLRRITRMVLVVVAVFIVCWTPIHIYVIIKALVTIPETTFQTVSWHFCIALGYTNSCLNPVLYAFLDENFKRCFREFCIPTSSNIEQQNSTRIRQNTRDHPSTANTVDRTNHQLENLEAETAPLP

[15] = target: T2, Mu-type opioid receptor; experiment: Agonist activity at human mu opioid receptor expressed in CHO cells assessed as [35S]GTPgammaS binding by scintillation counting analysis; format: functional, cell-based; summary of the method: as §3
[16] = Agonist activity at delta opioid receptor expressed in rat/mouse NG108-15 cells assessed as [35S]GTPgammaS binding by scintillation counting analysis relative to DADLE; format: functional, cell-based
Summary of the method: as §3, with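 “NG108-15” for “Human KOR or MOR in CHO”, “pM. Nonspecific binding with 40 µM GTP-γ-S; filtration and scintillation counting.” for “pM.”, “DADLE.” for “U69,593 (KOR) or DAMGO (MOR).”, “pooled.” for “pooled. Antagonist”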

[17] = species on record: Homo sapiens; experiment: Selectivity ratio of Ki for human kappa opioid receptor to Ki for human delta opioid receptor
[18] = species on record: Homo sapiens; experiment: Selectivity ratio of Ki for human mu opioid receptor to Ki for human delta opioid receptor
[19] = target: T1, Kappa-type opioid receptor; experiment: Displacement of [3H]U69,593 from human kappa opioid receptor expressed in CHO cells by scintillation counting analysis; format: cell-based
[20] = target: T2, Mu-type opioid receptor; experiment: Displacement of [3H]DAMGO from human mu opioid receptor expressed in CHO cells by scintillation counting analysis; format: cell-based
[21] = target: Delta-type opioid receptor (Homo sapiens, UniProt P41143); experiment: Displacement of [3H]DADLE from human delta opioid receptor expressed in CHO cells by scintillation counting analysis; format: cell-based
Sequence of Delta-type opioid receptor (P41143 whole entry): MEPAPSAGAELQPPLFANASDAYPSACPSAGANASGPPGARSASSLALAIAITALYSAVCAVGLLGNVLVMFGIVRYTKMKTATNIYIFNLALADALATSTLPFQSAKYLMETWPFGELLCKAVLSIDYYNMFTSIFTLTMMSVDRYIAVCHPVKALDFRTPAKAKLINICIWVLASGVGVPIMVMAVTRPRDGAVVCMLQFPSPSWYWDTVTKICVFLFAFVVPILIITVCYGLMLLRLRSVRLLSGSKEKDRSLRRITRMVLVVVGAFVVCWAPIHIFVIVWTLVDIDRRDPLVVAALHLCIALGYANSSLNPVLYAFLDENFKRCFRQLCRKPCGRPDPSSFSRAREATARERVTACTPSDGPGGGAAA

[22] = cells; conditions: CHO, 20 h

SMILES: CN1CC[C@]23c4c5ccc(O)c4O[C@H]2[C@@H](O)C=C[C@H]3[C@H]1C5 [MORPHINE]
- A50 [1]: 19.04 nmol
- fold change (FC) [2]: 44
- %max [3]: 100%
- A50 [4]: 0.43 nmol
- Activity [5]: Active
- Activity [6]: Active

SMILES: CN1CC[C@]23c4c5ccc(O)c4O[C@H]2c2ncc(-c4ccc(Cl)cc4)cc2C[C@@]3(OCCCc2ccccc2)[C@H]1C5
- Activity [7]: Active
- Activity [8]: inactive
- Activity [9]: inactive
- %max [10]: 92%
- A50 [4]: 0.23 nmol
- Activity [4]: Dose-dependent effect
- Activity [11]: Active
- Emax at 0.03 µM [12]: 20%
- fold change (FC) [13]: 7
- Emax [14]: 125%
- pEC50 [15]: 8.67
- Emax [16]: 85%
- Ratio Ki [17]: 1.5
- Ratio Ki [18]: 0.52
- pKi [19]: 8.82
- pKi [20]: 9.27
- pKi [21]: 8.98
- pEC50 [22]: 9.47
